Experimental data: ChEMBL document CHEMBL4265950, “Discovery of furyl/thienyl β-carboline derivatives as potent and selective PDE5 inhibitors with excellent vasorelaxant effect” (Eur J Med Chem, 2018)

Key:
[1] = biological target: T1, cGMP-specific 3',5'-cyclic phosphodiesterase (Homo sapiens, UniProt O76074); experiment: Inhibition of full length recombinant human N-terminal GST-tagged PDE5A1 expressed in baculovirus infected sf9 cells using FAM-cyclic-3',5-GMP as substrate after 1 hr by fluorescence polarization assay
[2] = biological target: T1, cGMP-specific 3',5'-cyclic phosphodiesterase; experiment: Inhibition of full length recombinant human N-terminal GST-tagged PDE5A1 expressed in baculovirus infected sf9 cells at 100 nM using FAM-cyclic-3',5-GMP as substrate after 1 hr by fluorescence polarization assay relative to control
Method in brief: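 Single-point test at 100 nM, reported as percent inhibition. Human PDE5 at 15 ng/mL with 100 nM FAM-cGMP in MOPS pH 7.5 buffer (MgCl2, EDTA, BSA, DTT), 1% DMSO final, 60 min at 25 °C. Binding agent added for 1 h, then fluorescence polarization read at […] nm.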

[3] = biological target: Dual specificity calcium/calmodulin-dependent 3',5'-cyclic nucleotide phosphodiesterase 1A (Homo sapiens, UniProt P54750); experiment: Inhibition of full length recombinant human N-terminal GST-tagged PDE1A expressed in baculovirus infected sf9 cells using FAM-cyclic-3',5-AMP as substrate after 1 hr by fluorescence polarization assay
Method in brief: (§1)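 Fluorescence polarization assay run at 25 °C for 60 min in 40 mM MOPS pH 7.5, 0.5 mM EDTA, 15 mM MgCl2, 0.15 mg/mL BSA, 1 mM DTT, 0.05% ProClin 200. Contained 15 ng/mL PDE isoform and 100 nM FAM-cGMP or FAM-cAMP according to isoform, with 1% DMSO final. Binding agent added for 1 h at 25 °C; read at […] nm. IC50 from normalized nonlinear dose-response fit.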

[4] = biological target: cGMP-dependent 3',5'-cyclic phosphodiesterase (Homo sapiens, UniProt O00408); experiment: Inhibition of recombinant human N-terminal FLAG-tagged PDE2A (2 to 941 residues) expressed in baculovirus infected sf9 cells using FAM-cyclic-3',5-AMP as substrate after 1 hr by fluorescence polarization assay; method in brief: as §1
[5] = biological target: cGMP-inhibited 3',5'-cyclic phosphodiesterase 3B (Homo sapiens, UniProt Q13370); experiment: Inhibition of recombinant human N-terminal GST-tagged PDE3B (592 to end residues) expressed in baculovirus infected sf9 cells using FAM-cyclic-3',5-AMP as substrate after 1 hr by fluorescence polarization assay; method in brief: as §1
[6] = biological target: 3',5'-cyclic-AMP phosphodiesterase 4A (Homo sapiens, UniProt P27815); experiment: Inhibition of full length recombinant human N-terminal GST-tagged PDE4A1A expressed in baculovirus infected sf9 cells using FAM-cyclic-3',5-AMP as substrate after 1 hr by fluorescence polarization assay
[7] = biological target: Cone cGMP-specific 3',5'-cyclic phosphodiesterase subunit alpha' (Homo sapiens, UniProt P51160); experiment: Inhibition of full length recombinant human N-terminal GST-tagged PDE6C expressed in baculovirus infected sf9 cells using […] as substrate after 1 hr by fluorescence polarization assay
Homo sapiens [8] = organism: Homo sapiens; experiment: Selectivity index, ratio of IC50 for inhibition of full length recombinant human N-terminal GST-tagged PDE6C expressed in baculovirus infected sf9 cells to IC50 for inhibition of full length recombinant human N-terminal GST-tagged PDE5A1 expressed in baculovirus infected sf9 cells
[9] = biological target: Dual 3',5'-cyclic-AMP and -GMP phosphodiesterase 11A (Homo sapiens, UniProt Q9HCR9); experiment: Inhibition of full length recombinant human N-terminal GST-tagged PDE11A4 expressed in baculovirus infected sf9 cells using FAM-cyclic-3',5-AMP as substrate after 1 hr by fluorescence polarization assay
Homo sapiens [10] = organism: Homo sapiens; experiment: Selectivity index, ratio of IC50 for inhibition of full length recombinant human N-terminal GST-tagged PDE11A4 expressed in baculovirus infected sf9 cells to IC50 for inhibition of full length recombinant human N-terminal GST-tagged PDE5A1 expressed in baculovirus infected sf9 cells

3',5'-cyclic-AMP phosphodiesterase 4A, sequence (P27815 whole entry): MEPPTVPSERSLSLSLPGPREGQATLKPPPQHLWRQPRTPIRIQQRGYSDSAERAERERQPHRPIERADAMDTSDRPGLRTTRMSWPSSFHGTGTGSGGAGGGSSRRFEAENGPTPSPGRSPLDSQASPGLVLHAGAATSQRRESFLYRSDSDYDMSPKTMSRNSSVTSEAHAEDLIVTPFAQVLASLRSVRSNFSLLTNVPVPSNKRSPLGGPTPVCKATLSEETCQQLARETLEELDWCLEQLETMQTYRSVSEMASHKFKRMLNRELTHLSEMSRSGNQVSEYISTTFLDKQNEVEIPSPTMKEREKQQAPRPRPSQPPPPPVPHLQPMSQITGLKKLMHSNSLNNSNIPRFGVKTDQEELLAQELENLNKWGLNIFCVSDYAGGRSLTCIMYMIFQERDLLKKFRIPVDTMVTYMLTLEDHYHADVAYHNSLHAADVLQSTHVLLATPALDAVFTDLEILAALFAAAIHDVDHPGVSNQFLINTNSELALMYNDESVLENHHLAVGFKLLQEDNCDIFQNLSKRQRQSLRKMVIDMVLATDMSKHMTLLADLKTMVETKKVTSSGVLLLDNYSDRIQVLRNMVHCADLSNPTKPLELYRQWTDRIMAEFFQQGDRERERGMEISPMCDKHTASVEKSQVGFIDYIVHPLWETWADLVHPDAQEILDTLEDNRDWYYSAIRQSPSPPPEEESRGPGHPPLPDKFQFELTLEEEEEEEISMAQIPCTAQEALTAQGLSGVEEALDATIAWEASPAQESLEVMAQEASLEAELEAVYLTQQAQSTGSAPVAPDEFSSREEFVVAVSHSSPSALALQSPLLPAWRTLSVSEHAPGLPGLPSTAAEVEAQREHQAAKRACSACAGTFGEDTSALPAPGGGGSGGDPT
Cone cGMP-specific 3',5'-cyclic phosphodiesterase subunit alpha', sequence (P51160 whole entry): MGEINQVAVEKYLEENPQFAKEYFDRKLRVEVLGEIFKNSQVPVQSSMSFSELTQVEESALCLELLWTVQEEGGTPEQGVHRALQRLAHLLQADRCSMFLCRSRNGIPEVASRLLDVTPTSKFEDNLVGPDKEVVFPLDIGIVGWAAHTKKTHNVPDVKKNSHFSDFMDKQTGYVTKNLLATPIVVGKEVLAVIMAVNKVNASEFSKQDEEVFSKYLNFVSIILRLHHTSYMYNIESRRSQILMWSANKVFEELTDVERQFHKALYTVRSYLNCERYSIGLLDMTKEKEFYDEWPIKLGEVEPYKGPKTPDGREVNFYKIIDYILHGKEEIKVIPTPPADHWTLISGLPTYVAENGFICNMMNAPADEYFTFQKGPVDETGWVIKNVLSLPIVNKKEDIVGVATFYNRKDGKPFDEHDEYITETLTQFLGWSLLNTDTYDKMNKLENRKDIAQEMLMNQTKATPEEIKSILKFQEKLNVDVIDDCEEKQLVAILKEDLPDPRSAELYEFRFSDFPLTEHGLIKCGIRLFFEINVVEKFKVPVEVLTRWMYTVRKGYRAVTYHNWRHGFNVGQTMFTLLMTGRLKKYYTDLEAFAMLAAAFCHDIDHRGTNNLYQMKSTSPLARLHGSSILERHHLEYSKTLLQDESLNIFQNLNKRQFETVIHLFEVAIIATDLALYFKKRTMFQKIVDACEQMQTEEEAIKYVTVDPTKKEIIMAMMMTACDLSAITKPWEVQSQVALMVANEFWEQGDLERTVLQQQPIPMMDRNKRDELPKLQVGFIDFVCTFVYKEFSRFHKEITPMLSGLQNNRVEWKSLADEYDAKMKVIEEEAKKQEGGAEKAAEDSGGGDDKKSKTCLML
Dual 3',5'-cyclic-AMP and -GMP phosphodiesterase 11A, sequence (Q9HCR9 whole entry): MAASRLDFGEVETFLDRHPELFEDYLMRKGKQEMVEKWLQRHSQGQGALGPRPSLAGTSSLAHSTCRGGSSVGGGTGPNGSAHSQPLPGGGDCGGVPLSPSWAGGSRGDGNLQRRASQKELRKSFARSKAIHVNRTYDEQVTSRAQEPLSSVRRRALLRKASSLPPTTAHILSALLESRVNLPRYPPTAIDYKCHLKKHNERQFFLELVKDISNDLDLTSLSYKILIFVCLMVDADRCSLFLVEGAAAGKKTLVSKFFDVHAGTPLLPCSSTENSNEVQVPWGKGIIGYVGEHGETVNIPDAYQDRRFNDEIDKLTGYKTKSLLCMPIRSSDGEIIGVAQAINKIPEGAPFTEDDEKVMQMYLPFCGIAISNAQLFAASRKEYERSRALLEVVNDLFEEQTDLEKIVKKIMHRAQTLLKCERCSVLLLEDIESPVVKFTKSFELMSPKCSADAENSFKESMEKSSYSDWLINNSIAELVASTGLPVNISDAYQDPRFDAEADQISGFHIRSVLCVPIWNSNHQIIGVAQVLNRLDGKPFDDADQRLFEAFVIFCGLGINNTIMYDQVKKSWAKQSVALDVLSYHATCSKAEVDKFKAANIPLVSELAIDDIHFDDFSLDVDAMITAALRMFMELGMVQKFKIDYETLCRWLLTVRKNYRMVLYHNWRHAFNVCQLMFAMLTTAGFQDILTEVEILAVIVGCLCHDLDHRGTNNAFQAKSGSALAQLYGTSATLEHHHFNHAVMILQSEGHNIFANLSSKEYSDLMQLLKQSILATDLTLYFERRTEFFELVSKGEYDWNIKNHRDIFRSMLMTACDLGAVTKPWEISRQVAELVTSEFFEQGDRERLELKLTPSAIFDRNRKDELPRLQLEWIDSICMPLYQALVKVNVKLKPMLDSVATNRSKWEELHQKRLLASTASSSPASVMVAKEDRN
cGMP-inhibited 3',5'-cyclic phosphodiesterase 3B, sequence (Q13370 whole entry): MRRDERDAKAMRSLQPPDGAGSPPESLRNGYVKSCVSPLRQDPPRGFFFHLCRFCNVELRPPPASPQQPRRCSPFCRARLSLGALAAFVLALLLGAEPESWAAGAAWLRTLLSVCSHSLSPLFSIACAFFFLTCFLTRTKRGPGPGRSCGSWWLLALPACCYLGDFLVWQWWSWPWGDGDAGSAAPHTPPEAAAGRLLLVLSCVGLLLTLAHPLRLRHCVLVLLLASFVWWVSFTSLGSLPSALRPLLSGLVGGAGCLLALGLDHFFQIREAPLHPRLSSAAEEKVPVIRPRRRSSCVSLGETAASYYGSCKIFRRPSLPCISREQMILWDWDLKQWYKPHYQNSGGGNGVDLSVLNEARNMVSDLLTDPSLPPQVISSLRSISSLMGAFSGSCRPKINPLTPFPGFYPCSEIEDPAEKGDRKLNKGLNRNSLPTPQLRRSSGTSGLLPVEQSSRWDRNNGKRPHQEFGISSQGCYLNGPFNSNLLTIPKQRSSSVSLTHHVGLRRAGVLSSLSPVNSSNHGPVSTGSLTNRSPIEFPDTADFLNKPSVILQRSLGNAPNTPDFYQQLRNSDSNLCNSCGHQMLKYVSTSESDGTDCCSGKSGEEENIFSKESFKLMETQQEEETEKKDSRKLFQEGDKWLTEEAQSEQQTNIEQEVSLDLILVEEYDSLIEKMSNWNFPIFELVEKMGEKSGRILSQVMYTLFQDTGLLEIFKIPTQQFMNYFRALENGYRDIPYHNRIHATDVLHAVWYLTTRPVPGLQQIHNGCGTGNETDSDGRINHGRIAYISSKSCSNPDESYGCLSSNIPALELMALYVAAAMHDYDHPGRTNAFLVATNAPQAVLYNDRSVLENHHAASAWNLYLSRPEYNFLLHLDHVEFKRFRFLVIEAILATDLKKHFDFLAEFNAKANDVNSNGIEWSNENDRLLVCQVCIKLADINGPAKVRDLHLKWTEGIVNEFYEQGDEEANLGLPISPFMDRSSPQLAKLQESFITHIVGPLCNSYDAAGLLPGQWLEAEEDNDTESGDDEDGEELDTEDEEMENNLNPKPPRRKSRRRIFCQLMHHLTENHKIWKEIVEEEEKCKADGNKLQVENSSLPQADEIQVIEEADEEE
cGMP-dependent 3',5'-cyclic phosphodiesterase, sequence (O00408 whole entry, the tested form may be a part): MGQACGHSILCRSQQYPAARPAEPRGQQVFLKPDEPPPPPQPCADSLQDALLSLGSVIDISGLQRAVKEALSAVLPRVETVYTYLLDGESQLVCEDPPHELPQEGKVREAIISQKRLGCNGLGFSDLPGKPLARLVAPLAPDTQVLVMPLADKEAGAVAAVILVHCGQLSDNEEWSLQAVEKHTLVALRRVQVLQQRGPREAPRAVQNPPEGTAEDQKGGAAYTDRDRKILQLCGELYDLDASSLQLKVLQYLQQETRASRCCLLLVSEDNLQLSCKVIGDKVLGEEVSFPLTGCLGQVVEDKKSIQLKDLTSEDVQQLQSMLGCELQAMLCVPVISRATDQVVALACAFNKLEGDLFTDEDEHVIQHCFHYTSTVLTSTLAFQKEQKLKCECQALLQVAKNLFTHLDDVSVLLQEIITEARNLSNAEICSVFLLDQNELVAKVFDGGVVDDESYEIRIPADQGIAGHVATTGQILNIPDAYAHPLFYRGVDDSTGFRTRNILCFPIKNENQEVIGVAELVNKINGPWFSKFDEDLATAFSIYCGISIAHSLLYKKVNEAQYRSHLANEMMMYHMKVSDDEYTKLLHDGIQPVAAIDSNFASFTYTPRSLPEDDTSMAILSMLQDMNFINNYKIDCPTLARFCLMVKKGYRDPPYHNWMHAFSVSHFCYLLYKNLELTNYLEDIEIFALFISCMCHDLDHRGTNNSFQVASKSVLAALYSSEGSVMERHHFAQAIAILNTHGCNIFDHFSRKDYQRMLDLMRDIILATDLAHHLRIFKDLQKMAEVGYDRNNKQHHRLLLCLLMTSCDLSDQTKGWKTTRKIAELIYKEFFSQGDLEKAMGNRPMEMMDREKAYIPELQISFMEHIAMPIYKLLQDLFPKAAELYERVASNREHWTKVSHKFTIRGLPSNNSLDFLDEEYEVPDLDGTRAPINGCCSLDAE

| SMILES | IC50 [1] [nM] | inhibition [2] [%] | other results |
| --- | --- | --- | --- |
| Cc1ccc([C@@H]2c3[nH]c4ccccc4c3C[C@@H]3C(=O)N(C)CC(=O)N23)o1 | 36.9 | 89.5 | – |
| CCc1ccc([C@@H]2c3[nH]c4ccccc4c3C[C@H]3C(=O)N(C)CC(=O)N23)o1 | – | 41.1 | – |
| COc1cccc2cc(C3c4[nH]c5ccccc5c4CCN3c3ccc(-c4ccccn4)cn3)oc12 (centres undefined) | – | 17.5 | – |
| CCc1ccc(C2c3[nH]c4ccccc4c3CCN2C(=O)/C=C/c2ccc(C(=O)O)cc2)s1 (centres undefined) | 235 | 47.4 | – |
| CCc1ccc([C@H]2c3[nH]c4ccccc4c3C[C@@H]3C(=O)N(C)CC(=O)N23)s1 | – | 38.8 | – |
| CCc1ccc([C@H]2c3[nH]c4ccccc4c3C[C@H]3C(=O)N(CC)C(=O)N23)s1 | 383 | 44.1 | – |
| CN1CC(=O)N2[C@H](c3ccco3)c3[nH]c4ccccc4c3C[C@@H]2C1=O | – | 48.1 | – |
| CCc1ccc(C2c3[nH]c4ccccc4c3CCN2c2ccc(-c3ccccn3)cn2)o1 (centres undefined) | – | 39.2 | – |
| CCc1ccc(C2c3[nH]c4ccccc4c3CCN2C(=O)/C=C/c2cccc(Br)c2)s1 (centres undefined) | – | 33.7 | – |
| CCN1C(=O)[C@@H]2Cc3c([nH]c4ccccc34)[C@@H](c3sccc3C)N2C1=O | 21.4 | 76.1 | IC50 [3]: > 20000 nM; IC50 [4]: > 20000 nM; IC50 [5]: > 20000 nM; IC50 [6]: > 10000 nM; IC50 [7]: 13 nM; Ratio IC50 (Homo sapiens [8]): 0.6; IC50 [9]: 155 nM; Ratio IC50 (Homo sapiens [10]): 7 |
| CCc1ccc([C@H]2c3[nH]c4ccccc4c3C[C@@H]3C(=O)N(CC)C(=O)N23)s1 | 155 | 45.8 | – |
| Cc1ccc(C(=O)c2[nH]c3ccccc3c2CCNc2ccc(-c3ccccn3)cn2)s1 | – | 20.4 | – |
| Cc1cc(C(=O)c2[nH]c3ccccc3c2CCNc2ccc(-c3ccccn3)cn2)sc1C | – | 1.7 | – |
| CCCCN1C(=O)[C@@H]2Cc3c([nH]c4ccccc34)[C@H](c3ccc(CC)s3)N2C1=O | – | 35.9 | – |
| CCc1ccc([C@H]2c3[nH]c4ccccc4c3C[C@H]3C(=O)N(C)CC(=O)N23)o1 | 56.4 | 69 | – |
| Cc1ccc(C2c3[nH]c4ccccc4c3CCN2c2ccc(-c3ccccn3)cn2)s1 (centres undefined) | – | 38.1 | – |
| CCc1ccc([C@H]2c3[nH]c4ccccc4c3C[C@@H]3C(=O)N(CC)C(=O)N23)o1 | 27.6 | 83.6 | IC50 [3]: > 20000 nM; IC50 [4]: > 20000 nM; IC50 [5]: > 20000 nM; IC50 [6]: > 10000 nM; IC50 [7]: 10 nM; Ratio IC50 (Homo sapiens [8]): 0.4; IC50 [9]: 802 nM; Ratio IC50 (Homo sapiens [10]): 29 |
| Cc1ccc(C(=O)c2[nH]c3ccccc3c2CCNc2ccc(-c3ccccn3)cn2)o1 | – | 23.7 | – |
| COc1cccc2cc(C(=O)c3[nH]c4ccccc4c3CCNc3ccc(-c4ccccn4)cn3)oc12 | – | 23.9 | – |
| O=C(c1cc2ccccc2o1)c1[nH]c2ccccc2c1CCNc1ccc(-c2ccccn2)cn1 | – | 17.7 | – |
| CN1CC(=O)N2[C@@H](c3ccc(Br)s3)c3[nH]c4ccccc4c3C[C@@H]2C1=O | – | 39.8 | – |
| CCCCN1C(=O)[C@H]2Cc3c([nH]c4ccccc34)[C@@H](c3ccc(CC)s3)N2C1=O | 36.4 | 76.2 | IC50 [3]: > 20000 nM; IC50 [4]: > 20000 nM; IC50 [5]: > 20000 nM; IC50 [6]: > 10000 nM; IC50 [7]: > 1000 nM; Ratio IC50 (Homo sapiens [8]): > 27; IC50 [9]: 386 nM; Ratio IC50 (Homo sapiens [10]): 10 |
| CCCc1ccc(C(=O)c2[nH]c3ccccc3c2CCNc2ccc(-c3ccccn3)cn2)s1 | – | 18.3 | – |
| CN1CC(=O)N2[C@H](c3sccc3Br)c3[nH]c4ccccc4c3C[C@@H]2C1=O | 80.2 | 67.2 | – |
| CCCCN1C(=O)[C@H]2Cc3c([nH]c4ccccc34)[C@H](c3ccc(CC)s3)N2C1=O | – | 37.9 | – |
| CCc1ccc([C@@H]2c3[nH]c4ccccc4c3C[C@H]3C(=O)N(C)CC(=O)N23)s1 | 61 | 72.7 | – |
| Cc1cc(C2c3[nH]c4ccccc4c3CCN2c2ccc(-c3ccccn3)cn2)sc1C (centres undefined) | – | 21.2 | – |

| SMILES | IC50 [1] [nM] | inhibition [2] [%] | other results |
| --- | --- | --- | --- |
| CCc1ccc([C@H]2c3[nH]c4ccccc4c3C[C@H]3C(=O)N(C)CC(=O)N23)s1 | 19.9 | 86.7 | IC50 [3]: > 20000 nM; IC50 [4]: > 20000 nM; IC50 [5]: > 20000 nM; IC50 [6]: > 10000 nM; IC50 [7]: > 1000 nM; Ratio IC50 (Homo sapiens [8]): > 50; IC50 [9]: > 1000 nM; Ratio IC50 (Homo sapiens [10]): > 50 |
| CCN1C(=O)[C@@H]2Cc3c([nH]c4ccccc34)[C@H](c3sccc3C)N2C1=O | – | 27.7 | – |
| CCc1ccc(C2c3[nH]c4ccccc4c3CCN2c2ncc(-c3ccc(OC)c(OC)c3)cn2)o1 (centres undefined) | 177 | 47.6 | – |
| Cc1ccc([C@H]2c3[nH]c4ccccc4c3C[C@@H]3C(=O)N(C)CC(=O)N23)o1 | – | 40.5 | – |
| CCc1ccc(C(=O)c2[nH]c3ccccc3c2CCNc2ncc(-c3ccc(OC)c(OC)c3)cn2)s1 | – | 24.7 | – |
| CCc1ccc([C@H]2c3[nH]c4ccccc4c3C[C@H]3C(=O)N(CC)C(=O)N23)o1 | 81.2 | 62.2 | – |
| CCCc1ccc(C2c3[nH]c4ccccc4c3CCN2c2ccc(-c3ccccn3)cn2)s1 (centres undefined) | – | 28 | – |
| CCc1ccc(C(=O)c2[nH]c3ccccc3c2C[C@@H]2NC(=O)N(CC)C2=O)s1 | – | 27.3 | – |
| CCNC(=O)N1[C@H](c2ccc(CC)s2)c2[nH]c3ccccc3c2C[C@@H]1C(=O)OC | – | 41.3 | – |
| CN1CC(=O)N2[C@@H](c3ccco3)c3[nH]c4ccccc4c3C[C@@H]2C1=O | – | 35.2 | – |
| CCc1ccc([C@H]2c3[nH]c4ccccc4c3C[C@@H]3C(=O)N(C)CC(=O)N23)o1 | – | 39.1 | – |
| CN1CC(=O)N2[C@@H](c3sccc3Br)c3[nH]c4ccccc4c3C[C@@H]2C1=O | – | 41.6 | – |
| CCCCN1C(=O)[C@@H]2Cc3c([nH]c4ccccc34)[C@@H](c3ccc(CC)s3)N2C1=O | 30.3 | 79.4 | IC50 [3]: > 20000 nM; IC50 [4]: > 20000 nM; IC50 [5]: > 20000 nM; IC50 [6]: > 10000 nM; IC50 [7]: 107 nM; Ratio IC50 (Homo sapiens [8]): 4; IC50 [9]: > 1000 nM; Ratio IC50 (Homo sapiens [10]): > 33 |
| Cc1ccsc1[C@@H]1c2[nH]c3ccccc3c2C[C@@H]2C(=O)N(C)CC(=O)N12 | 50.2 | 66.7 | – |
| CCc1ccc(C2c3[nH]c4ccccc4c3C(=O)CN2c2ncc(-c3ccc(OC)c(OC)c3)cn2)s1 (centres undefined) | 39.7 | 69.4 | IC50 [7]: 253 nM; Ratio IC50 (Homo sapiens [8]): 6; IC50 [9]: 153 nM; Ratio IC50 (Homo sapiens [10]): 4 |
| Cc1ccsc1[C@H]1c2[nH]c3ccccc3c2C[C@@H]2C(=O)N(C)CC(=O)N12 | 97.5 | 57.4 | – |
| CCc1ccc(C2c3[nH]c4ccccc4c3CCN2c2ncc(-c3ccc(OC)c(OC)c3)cn2)s1 (centres undefined) | – | 27.6 | – |
| CCc1ccc(C(=O)c2[nH]c3ccccc3c2C[C@H]2NC(=O)N(CC)C2=O)s1 | – | 11.1 | – |
| Cc1ccc([C@H]2c3[nH]c4ccccc4c3C[C@@H]3C(=O)N(C)CC(=O)N23)s1 | – | 40.2 | – |
| CCc1ccc(C(=O)c2[nH]c3ccccc3c2CCNc2ncc(-c3ccc(OC)c(OC)c3)cn2)o1 | – | 29.1 | – |
| CCc1ccc(C(=O)c2[nH]c3ccccc3c2C[C@H]2NC(=O)CN(C)C2=O)s1 | – | 21.1 | – |
| Cc1ccc(C2c3[nH]c4ccccc4c3CCN2c2ccc(-c3ccccn3)cn2)o1 (centres undefined) | – | 23.2 | – |
| CCc1ccc(C(=O)c2[nH]c3ccccc3c2C[C@@H]2NC(=O)CN(C)C2=O)s1 | – | 23.3 | – |
| c1ccc(-c2ccc(N3CCc4c([nH]c5ccccc45)C3c3cc4ccccc4o3)nc2)nc1 (centres undefined) | – | 15.2 | – |
| CCc1ccc(C2c3[nH]c4ccccc4c3CCN2C(=O)/C=C/c2ccc(C(=O)OC)cc2)s1 (centres undefined) | – | 43.9 | – |
| CCc1ccc(C(=O)c2[nH]c3ccccc3c2CCNc2ccc(-c3ccccn3)cn2)o1 | – | 16.1 | – |
